Assay results from different studies.
Lines come from different studies, so protocols differ.
DRD3: D(3) dopamine receptor (DRD3, Homo sapiens, UniProt P35462)
SLC6A3: Sodium-dependent dopamine transporter (SLC6A3, Homo sapiens, UniProt Q01959)
CA12: Carbonic anhydrase 12 (CA12, Homo sapiens, UniProt O43570)

Compound	target	test	conditions	endpoint	result
CCN(C)C(=O)c1c(C)[nH]c(C)c1S(=O)(=O)Nc1ccc(C(F)(F)F)c(Cl)c1	DRD3	G protein activation, antagonist, BRET		IC50	13 µM
CCOC(=O)[C@@]12C[C@@H]1[C@@H](n1cnc3c(NCCCCCc4ccccc4)nc(I)nc31)[C@H](O)[C@@H]2O	SLC6A3	ligand displacement, radioligand		Ki	1.6 µM
O=C(OCc1cn(-c2ccccc2)nn1)c1ccc(=O)oc1	CA12	enzyme activity, inhibitor, stopped-flow		Ki	55.8 µM
Cc1[nH]c(C)c(S(=O)(=O)Nc2ccc(C(=O)C(F)(F)F)c(Cl)c2)c1C(=O)N1CCC(F)(F)C1	DRD3	G protein activation, antagonist, BRET		IC50	14.3 µM
CNC(=O)[C@@]12C[C@@H]1[C@@H](n1cnc3c(Nc4ccccc4)nc(C#Cc4ccc(Cl)s4)nc31)[C@H](O)[C@@H]2O	SLC6A3	ligand displacement, radioligand		Ki	1.6 µM
Cc1[nH]cc(S(=O)(=O)Nc2ccc(C(F)(F)F)c(Cl)c2)c1C(=O)N(C)C	DRD3	G protein activation, antagonist, BRET		IC50	6.3 µM
N#CC[C@@]12C[C@@H]1[C@@H](n1cnc3c(NCc4cccc(Cl)c4)nc(C#Cc4ccc(Cl)s4)nc31)[C@H](O)[C@@H]2O	SLC6A3	ligand displacement, radioligand		Ki	1.2 µM
Cc1[nH]c(C)c(S(=O)(=O)Nc2ccc(S(C)(=O)=O)c(Cl)c2)c1C(=O)N1CCC(F)(F)C1	DRD3	G protein activation, antagonist, BRET		IC50	23 µM
Cc1ccc(-n2cc(COC(=O)c3ccc(=O)oc3)nn2)cc1	CA12	enzyme activity, inhibitor, stopped-flow		Ki	62.6 µM
Cc1[nH]c(C)c(S(=O)(=O)Nc2ccc(C(F)(F)F)c(Cl)c2)c1C(=O)N(C)CC(F)(F)F	DRD3	G protein activation, antagonist, BRET		IC50	4.6 µM
O=C(Oc1ccc(Br)cc1)c1ccc(=O)oc1	CA12	enzyme activity, inhibitor, stopped-flow		Ki	0.91 µM
NCC(=O)O	Glutamate NMDA receptor; GRIN1/GRIN2B (GRIN1/GRIN2B, Homo sapiens, UniProt Q05586+Q13224)	ion current, agonist, two-electrode voltage clamp	oocytes	EC50	0.32 µM
CCOC(=O)[C@@]12C[C@@H]1[C@@H](n1cnc3c(Nc4ccccc4)nc(C#Cc4ccc(Cl)s4)nc31)[C@H](O)[C@@H]2O	SLC6A3	ligand displacement, radioligand		Ki	1.4 µM
C#CCOC(=O)c1ccc(=O)oc1	CA12	enzyme activity, inhibitor, stopped-flow		Ki	76.3 µM
Cc1c(Cl)c(=O)oc2cc(OCCCCSC#N)ccc12	CA12	enzyme activity, inhibitor, stopped-flow		Ki	0.0591 µM
Cc1[nH]c(C)c(S(=O)(=O)Nc2ccc(C(F)(F)F)c(Cl)c2)c1C(=O)N1CC[C@@H](F)C1	DRD3	G protein activation, antagonist, BRET		IC50	1 µM
CCOC(=O)[C@@]12C[C@@H]1[C@@H](n1cnc3c(NCc4cccc(Cl)c4)nc(C#Cc4ccc(Cl)s4)nc31)[C@H](O)[C@@H]2O	SLC6A3	ligand displacement, radioligand		Ki	0.94 µM
OCc1ccccc1O[C@@H]1O[C@H](CO)[C@@H](O)[C@H](O)[C@H]1O	Taste receptor type 2 member 16 (TAS2R16, Homo sapiens, UniProt Q9NYV7, N96T)	inositol phosphate, agonist, TR-FRET		EC50	5520 µM
CNc1nc(I)nc2c1ncn2[C@H]1[C@H](O)[C@H](O)[C@]2(CC#N)C[C@H]12	SLC6A3	ligand displacement, radioligand		EC50	> 10 µM
O=C(NCc1cn(-c2ccc(Cl)cc2)nn1)c1ccc(=O)oc1	CA12	enzyme activity, inhibitor, stopped-flow		Ki	61.2 µM
CCOC(=O)[C@@]12C[C@@H]1[C@@H](n1ccc3c(NCCCCCc4ccccc4)nc(C#Cc4ccccc4)nc31)[C@H](O)[C@@H]2O	SLC6A3	ligand displacement, radioligand		Ki	1.9 µM
O=C(Oc1ccc(Cl)cc1)c1ccc(=O)oc1	CA12	enzyme activity, inhibitor, stopped-flow		Ki	76.3 µM
Cc1[nH]c(C)c(S(=O)(=O)Nc2cc(Cl)cc(Cl)c2Cl)c1C(=O)N1CCC(F)(F)C1	DRD3	G protein activation, antagonist, BRET		IC50	14.8 µM
CCOC(=O)c1ccc(=O)oc1	CA12	enzyme activity, inhibitor, stopped-flow		Ki	92.6 µM
OC[C@@]12C[C@@H]1[C@@H](n1cnc3c(Nc4ccccc4)nc(I)nc31)[C@H](O)[C@@H]2O	SLC6A3	ligand displacement, radioligand		EC50	3 µM
O=C(OCc1cn(-c2ccc(Cl)cc2)nn1)c1ccc(=O)oc1	CA12	enzyme activity, inhibitor, stopped-flow		Ki	61.3 µM
Cc1[nH]c(C)c(S(=O)(=O)Nc2ccc(C(F)(F)F)c(Cl)c2)c1C(=O)NCC(F)(F)F	DRD3	G protein activation, antagonist, BRET		IC50	4 µM
